Source: PubChem
Tn7 DDE FP: DD(E)-Tn7 binding inhibition, primary FP screen; AID 720508; P02675; 0.13% of 370,000 active; inhibition, % at 8.3 µM; FP displacement of FITC-Tn7 peptide from fibrin DD(E); 0% = median of compound wells per plate;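 active means inhibition above the mean of compounds falling within the control limits plus 3 SD of them, cut at about 14% in these data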;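 further: 0% = plate median of compound wells and 100% = 10 µM Aha-Tn7 peptide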
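system = human fibrin DD(E) protein | quantity = DD(E) 2 µM final | medium = Tris/NaCl/CaCl2 buffer, pH 7.8 | also added = labelled Tn7 tracer, 0.1 µM | compound dosing = single point at 8.3 µM | timing = compound with protein 10 min, then 3 h after probe, room temperature | signal = FP measurement | benchmarks = Aha-Tn7 high control | repeats = one replicate per compound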
ARFGAP1 inhibitor: inhibitors of rat ARFGAP1; Arfgap1-stimulated ARF1 GTP hydrolysis, GDP FP detection; inhibition, % at 16.5 µM; 0.26% of 360,000 active; AID 651572;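 active means inhibition above a per-plate limit, mean inhibition of low control wells plus 3 SD, cut at about 25% in these data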;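 further: 0% = DMSO wells with enzyme and 100% = wells lacking Arfgap1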
Target sequence (Q62848 1-136 limits assumed): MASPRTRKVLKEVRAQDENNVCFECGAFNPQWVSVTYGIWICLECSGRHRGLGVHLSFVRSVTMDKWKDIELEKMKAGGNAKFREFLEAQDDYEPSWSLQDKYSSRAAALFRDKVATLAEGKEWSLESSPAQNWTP
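System: truncated rat Arfgap1 GAP domain / Medium: HEPES-based buffer, pH 7.5 / Also added: N-terminally truncated human ARF1-GTP substrate / Incubation: enzyme reaction 120 min at 25 °C after 20 min preincubation / Measured by: FP of antibody-bound GDP Alexa 633 tracer, ex 620/em 688 nm / Replicates: singlicate, each compound tested once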
DDE Tn6 FP inh: DD(E)-Tn6 binding inhibition, primary FP screen; P02675; Fibrin DD(E) TRITC-Tn6 fluorescence polarization displacement; inhibition, % at 8.3 µM; 0.21% of 370,000 active; AID 720509;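 active means inhibition above a per-campaign cutoff: mean of compounds within control limits plus 3 SD, cut at about 15% in these data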;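 further: 0% = median of all compound wells on the plate and 100% = blocking peptide control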
ASAP1 GAP inh: blocks human ASAP1-stimulated Arf1 GTP hydrolysis; 0.19% of 360,000 active; inhibition, % at 16.5 µM; Q9ULH1; GDP FP detection; AID 624377; in the data active means inhibition above about 25%;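 further: 0% = vehicle with enzyme and substrate and 100% = no enzyme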
Target sequence (Q9ULH1 325-724 limits assumed): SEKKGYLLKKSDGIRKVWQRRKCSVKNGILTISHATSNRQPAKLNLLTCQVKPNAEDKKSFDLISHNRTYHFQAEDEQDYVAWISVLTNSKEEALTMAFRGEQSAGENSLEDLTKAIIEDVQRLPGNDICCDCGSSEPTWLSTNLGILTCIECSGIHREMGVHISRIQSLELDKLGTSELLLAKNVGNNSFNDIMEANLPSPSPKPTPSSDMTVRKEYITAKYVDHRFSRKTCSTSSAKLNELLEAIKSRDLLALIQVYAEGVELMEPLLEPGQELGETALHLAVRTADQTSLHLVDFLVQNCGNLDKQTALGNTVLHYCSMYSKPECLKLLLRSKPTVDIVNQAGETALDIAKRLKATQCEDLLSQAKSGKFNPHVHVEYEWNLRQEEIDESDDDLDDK
ASAP1 inh confirm: confirmation of human ASAP1 inhibitors; inhibition, % at 16.5 µM; AID 624431; ASAP1-stimulated Arf1 GTPase, GDP fluorescence polarization; 37% of 620 active; shares compounds with ASAP1 GAP inh;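 active means mean inhibition over triplicates exceeds the hit threshold derived for the earlier primary screening run, cut at about 25% in these data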
* hit, by the source's call; . = no result given; ! = a repeat was not active. An excerpt weighted towards active compounds, which were near 0.74% of everything screened.

SMILES | Tn7 DDE FP | ARFGAP1 inhibitor | DDE Tn6 FP inh | ASAP1 GAP inh | ASAP1 inh confirm
CCc1c(-c2ccc(OC)cc2)ncn1CCc1ccccc1OC | 4 | 1 | -3 | -12 | .
Cc1ccc(NC(=O)CN(C)C(=O)c2ccc(-n3cncn3)c([N+](=O)[O-])c2)cc1 | 7 | 5 | 6 | 2 | .
O=[N+]([O-])c1cccc(-c2cc(-c3cc(Br)ccc3O)[nH]n2)c1 | -2 | 21 | -15 | 25* | 17
COc1cc(/C=C/c2nc(-c3ccccc3O)n[nH]2)cc(OC)c1OC | -1 | 24 | -15 | 25* | 31*
COC(=O)[C@]12C[C@H](CC(=O)N3CCN(C(=O)C4CC4)CC3)C(=O)N(Cc3ccc4c(c3)OCO4)C1=C[C@H](COCc1ccccc1)O[C@@H]2C | 0 | 2 | -2 | -10 | .
Cc1ccc(-c2csc(NC(=O)COc3ccc(N(C)S(=O)(=O)c4ccc(C)cc4)cc3)n2)cc1 | 5 | 4 | 4 | 25* | 7
COc1ccccc1NC(=O)Cn1nnc(-c2ccccc2NC(=O)c2ccco2)n1 | 1 | -2 | 0 | 28* | 4
CCCCNC(=O)NCC1CCN(Cc2ccc(OC)cc2)CC1 | -10 | . | 3 | . | .
COc1ccc(/C=N/NC(=O)Cn2c(Cc3ccc(OC)c(OC)c3)nc3ccccc32)cc1OC | -13 | -3 | 1 | 31* | -1
CN(C)c1ccc(-c2[nH][nH]c(=O)c2NC(=O)c2ccc3ccccc3n2)cc1 | -7 | -7 | -9 | 36* | 0
O=C(CCCN1C(=O)/C(=C/c2ccc(F)cc2)SC1=S)NCCCn1ccnc1 | 3 | -3 | -9 | 26* | -4
COc1cc2c(C#N)c(N3CCCC3)nc(N)c2c(N)n1 | 1 | -2 | 9 | 43*! | 19
CCOC(=O)Cc1csc(NC(=O)CSc2nnc(-c3ccncc3)o2)n1 | -7 | -4 | 3 | -1 | .
Nc1nc(NCCO)nc(N2CCCCCC2)c1[N+](=O)[O-] | -2 | 8 | 3 | 0 | .
Cc1ccc([C@H]2N[C@]3(CCCN(CC4CCCCC4)C3=O)[C@H]3C(=O)N(C)C(=O)[C@@H]23)cc1 | 3 | 10 | 6 | 5 | .
CCNC(=O)c1ccc(CSc2nc3ccccc3s2)cc1 | -8 | 12 | 4 | 27* | 8
CCCCNc1cccc2c1S(=O)(=O)N[C@H](C)CO2 | 4 | -1 | 0 | -2 | .
NC(=O)c1cccc2c1-c1ccccc1/C2=N/NC(N)=S | 5 | -11 | 8 | -4 | .
O=C(COc1ccc([N+](=O)[O-])cc1Cl)N(C1CCCCC1)C1CCS(=O)(=O)C1 (centres undefined) | 7 | -3 | 0 | 24 | .
COc1cc(C)ccc1OCCOc1cc(C)ccc1Cl | -6 | 12 | 2 | -4 | .
Cc1cc([N+](=O)[O-])c(C)cc1-c1ccc(/C=N/NC(=O)c2cccnc2)o1 | 6 | -3 | 11 | 25* | 21
Cc1ccccc1-c1ccc2c(c1)[C@@H]1C[C@H](N(C)S(=O)(=O)c3ccc(Cl)cc3)[C@H]([C@H](C)O)CN1CC2 | 3 | -1 | 4 | 1 | .
COCCn1c(SCCCC(=O)c2ccc(Br)cc2)nnc1-c1ccncc1 | -8 | -3 | 2 | 2 | .
CCCCc1c(C)c2cc(C)ccc2[nH]c1=O | -4 | 6 | -2 | -7 | .
CCOC(=O)Nc1ccc2c(c1)C(=NNC(N)=S)c1ccccc1-2 | -7 | 8 | 2 | 27* | 11
SMILES | Tn7 DDE FP | ARFGAP1 inhibitor | DDE Tn6 FP inh | ASAP1 GAP inh | ASAP1 inh confirm
COC(=O)N[C@H]1CC=C[C@@H]1Cc1cccc(Oc2ccccc2)c1 | -2 | 3 | -2 | -2 | .
COC(=O)C1=C(C)N(Cc2ccccc2C(F)(F)F)C(=NCc2cccc(C(F)(F)F)c2)NC1c1ccc(C(F)(F)F)cc1 (centres undefined) | 6 | 3 | -3 | 6 | .
CCCCOCC1CN(CCCC)S(=O)(=O)c2c(cccc2N(C)S(=O)(=O)c2ccc(C)cc2)O1 (centres undefined) | 2 | 0 | -12 | -1 | .
O=C1Cc2ccccc2C(=O)N1CCc1ccccc1 | 5 | 13 | -3 | 33* | 15
CC(=O)C1=C(C)OC2(O)c3ccccc3C(=O)C12O (centres undefined) | 0 | 14 | -6 | 43* | 9
C[C@@H](NS(=O)(=O)c1c(F)cccc1F)c1ccccc1 | 4 | -16 | -8 | 8 | .
CC(C)c1ccc([C@@H]2O[C@H](CCc3ccccc3)Cc3[nH][nH]c(=O)c32)cc1 | -5 | 9 | 1 | 28* | 7
O=C(N/N=C/c1cccnc1)c1cc2c(ccc3ccccc32)o1 | -1 | 25 | -6 | 28* | 55*
CNC(=O)COC(=O)/C=C/c1ccco1 | -9 | 5 | 14 | 27* | 9
Cc1ccc(-c2nnc(N(C)C(=O)c3cccnc3)s2)cn1 | 3 | 1 | 0 | 26* | 9
COc1ccc(NC(=S)Nc2ccc3nsnc3c2)cc1 | -7 | 15 | -5 | 33* | 9
N#Cc1c(N2CCCC2)nc(N)c2c(N)nc(N3CCCC3)cc12 | 2 | 12 | -1 | 27* | 8
C[C@@H]1C=CCCO[C@]12C(=O)N(CC1CC1)c1cccc(Br)c12 | -1 | -8 | 3 | 2 | .
CCOC(=O)C1=C(C)OC2(O)c3ccccc3C(=O)C12O (centres undefined) | -1 | 17 | -7 | 47* | 17
O=C(c1n[nH]c(=O)c2ccccc12)N1CCN(S(=O)(=O)c2ccccc2Cl)CC1 | -6 | -1 | 6 | 25* | 1
Cc1ccc(S(=O)(=O)Nc2ccc(NC(=O)c3cccs3)cc2)cc1 | -2 | 6 | 3 | 25* | 7
Cc1ccc(C=NNC(=O)c2cc(-c3cccnc3)nc3ccccc23)o1 | 2 | 3 | 4 | 25* | 10
CCCCOCC1CN(CCCC)S(=O)(=O)c2c(cccc2N2CCCC2)O1 (centres undefined) | 9 | -7 | 0 | -4 | .
COc1cccc(-c2nnc(SCC(=O)Nc3ccc(Oc4ccccc4)cc3)n2Cc2ccco2)c1 | 0 | . | 3 | . | .
CCCN1CCN(C(=O)Cn2ncc3c([nH]c4ccc(C)cc43)c2=O)CC1 | -5 | 15 | 1 | -7 | .
Cc1ccc(OCc2ccc(C(=O)NCc3cccnc3)cc2)cc1C | 4 | 2 | -2 | 8 | .
CCCCC(=O)Nc1ccc(NC(=S)NC(=O)CC)cc1OC | -4 | 8 | -3 | 10 | .
CC1CCc2cccc3c2N1c1cc(C#N)c(C#N)cc1O3 (centres undefined) | -9 | 1 | -1 | 27* | 1
O=C1C(=O)N(Cc2ccccc2)C(=O)N1CCN1C(=O)c2ccccc2C1=O | -4 | 0 | 3 | 6 | .
CC(=O)C1C(c2ccc(C)cc2)c2c(n[nH]c2C)CC1(C)O (centres undefined) | -3 | -10 | 2 | 43* | 1
C#CCN(C[C@H]1[C@H](OC(=O)Nc2c(C)noc2C)[C@H](OC(=O)Nc2c(C)noc2C)CN(C(=O)OC(C)C)N1C(=O)OC(C)C)S(=O)(=O)c1ccc(C)cc1 | -5 | 13 | -6 | 5 | .
